From ChEMBL document CHEMBL4342456, “Preventing Morphine-Seeking Behavior through the Re-Engineering of Vincamine's Biological Activity” (J Med Chem, 2020)
Activity calls are given as the source filed them. The calls are words filed in the database; no cut-off is given here.

Key:
[1] = target: T1, Cannabinoid receptor 2 (Homo sapiens, UniProt P34972); test: (§1) Antagonist activity at human Gi/o-coupled CNR2 expressed in CHOK1 cells assessed as inhibition in CP55940-induced beta-arrestin 2 recruitment incubated for 30 mins followed by CP55940 addition and measured after 90 or 180 mins by pathhunter beta-arrestin assay; assay type: cell-based
T1 sequence (P34972 whole entry): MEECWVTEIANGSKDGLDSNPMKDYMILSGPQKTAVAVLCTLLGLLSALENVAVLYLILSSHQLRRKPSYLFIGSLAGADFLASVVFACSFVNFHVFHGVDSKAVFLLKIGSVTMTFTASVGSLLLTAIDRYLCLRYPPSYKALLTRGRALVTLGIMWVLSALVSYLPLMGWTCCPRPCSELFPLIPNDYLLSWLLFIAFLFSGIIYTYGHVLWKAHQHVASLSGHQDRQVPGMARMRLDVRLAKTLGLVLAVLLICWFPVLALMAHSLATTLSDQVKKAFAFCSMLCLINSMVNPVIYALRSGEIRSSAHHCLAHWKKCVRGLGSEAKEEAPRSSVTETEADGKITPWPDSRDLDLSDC
Procedure, shortened: (§2)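 PathHunter beta-arrestin recruitment, antagonist mode, run at DiscoverX. Cells seeded and held at 37 °C, then preincubated with test sample for 30 min at 37 °C or room temperature (1% vehicle). Agonist then added at EC80 for 90 or 180 min. […] IC50 comes from concentration–response runs in the same format.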

[2] = target: T2, Neuropeptide S receptor (Homo sapiens, UniProt Q6W5P4); test: (§3) Antagonist activity at human Gq-coupled NPSR1b expressed in human U2OS cells assessed as inhibition in neuropeptide S-induced beta-arrestin 2 recruitment incubated for 30 mins followed by neuropeptide S addition and measured after 90 or 180 mins by pathhunter beta-arrestin assay; assay type: cell-based; procedure, shortened: as §2
T2 sequence (Q6W5P4 whole entry): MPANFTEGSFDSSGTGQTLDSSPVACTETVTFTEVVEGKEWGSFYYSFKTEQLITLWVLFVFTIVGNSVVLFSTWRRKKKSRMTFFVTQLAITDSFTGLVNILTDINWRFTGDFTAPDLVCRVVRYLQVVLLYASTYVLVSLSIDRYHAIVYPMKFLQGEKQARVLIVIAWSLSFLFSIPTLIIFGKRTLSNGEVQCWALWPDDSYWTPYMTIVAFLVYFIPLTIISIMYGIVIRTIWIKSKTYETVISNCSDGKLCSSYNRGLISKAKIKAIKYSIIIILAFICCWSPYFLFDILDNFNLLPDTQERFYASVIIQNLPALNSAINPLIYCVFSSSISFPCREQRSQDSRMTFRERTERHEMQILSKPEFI

[3] = target: T3, Glucose-dependent insulinotropic receptor (Homo sapiens, UniProt Q8TDV5); test: Antagonist activity at human GPR119 expressed in human HEK293 cells assessed as inhibition in agonist-induced beta-arrestin 2 recruitment incubated for 30 mins followed by agonist addition and measured after 90 or 180 mins by pathhunter beta-arrestin assay; assay type: cell-based; procedure, shortened: as §2
T3 sequence (Q8TDV5 whole entry): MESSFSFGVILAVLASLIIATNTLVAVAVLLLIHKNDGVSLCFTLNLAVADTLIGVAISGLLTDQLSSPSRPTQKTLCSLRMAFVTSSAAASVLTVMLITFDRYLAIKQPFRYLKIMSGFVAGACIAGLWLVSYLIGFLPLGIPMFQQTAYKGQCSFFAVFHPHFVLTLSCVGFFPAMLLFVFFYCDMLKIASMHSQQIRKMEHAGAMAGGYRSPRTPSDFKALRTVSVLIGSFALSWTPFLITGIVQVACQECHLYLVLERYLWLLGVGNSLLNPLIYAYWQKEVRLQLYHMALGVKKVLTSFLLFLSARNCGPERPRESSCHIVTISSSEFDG

[4] = target: T4, Prostacyclin receptor (Homo sapiens, UniProt P43119); test: Antagonist activity at human Gs-coupled PTGIR assessed as inhibition in beraprost-induced beta-arrestin 2 recruitment incubated for 30 mins followed by beraprost- addition and measured after 90 or 180 mins by pathhunter beta-arrestin assay; procedure, shortened: as §2
T4 sequence (P43119 whole entry): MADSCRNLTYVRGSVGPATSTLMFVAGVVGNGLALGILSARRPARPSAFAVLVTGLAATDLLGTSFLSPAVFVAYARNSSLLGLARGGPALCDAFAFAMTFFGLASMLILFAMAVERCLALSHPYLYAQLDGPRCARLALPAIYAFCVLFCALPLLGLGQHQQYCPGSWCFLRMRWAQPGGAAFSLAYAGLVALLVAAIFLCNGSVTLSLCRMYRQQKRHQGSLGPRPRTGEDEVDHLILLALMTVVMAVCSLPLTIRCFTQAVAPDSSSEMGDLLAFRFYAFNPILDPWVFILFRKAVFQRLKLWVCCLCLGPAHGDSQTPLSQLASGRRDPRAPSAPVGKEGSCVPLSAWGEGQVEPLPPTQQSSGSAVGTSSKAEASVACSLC

[5] = target: T5, Cannabinoid receptor 1 (Homo sapiens, UniProt P21554); test: Antagonist activity at human Gi/o-coupled CNR1 expressed in CHOK1 cells assessed as inhibition in CP55940-induced beta-arrestin 2 recruitment incubated for 30 mins followed by CP55940 addition and measured after 90 or 180 mins by pathhunter beta-arrestin assay; assay type: cell-based; procedure, shortened: as §2
T5 sequence (P21554 whole entry): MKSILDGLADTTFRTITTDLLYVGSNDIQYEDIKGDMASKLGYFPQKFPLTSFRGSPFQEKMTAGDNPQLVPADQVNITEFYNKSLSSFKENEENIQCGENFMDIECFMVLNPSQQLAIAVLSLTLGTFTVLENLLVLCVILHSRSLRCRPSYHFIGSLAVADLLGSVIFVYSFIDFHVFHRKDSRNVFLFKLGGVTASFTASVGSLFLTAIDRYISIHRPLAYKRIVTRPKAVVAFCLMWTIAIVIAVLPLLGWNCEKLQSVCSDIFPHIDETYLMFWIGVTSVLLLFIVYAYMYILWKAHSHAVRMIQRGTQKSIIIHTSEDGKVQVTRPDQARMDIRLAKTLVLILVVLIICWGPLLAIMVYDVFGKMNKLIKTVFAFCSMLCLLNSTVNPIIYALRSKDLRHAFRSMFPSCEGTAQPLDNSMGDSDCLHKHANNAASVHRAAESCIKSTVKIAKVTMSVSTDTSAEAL

[6] = target: T6, Prolactin-releasing peptide receptor (Homo sapiens, UniProt P49683); test: as §1, with “Gq-coupled PRLHR” for “Gi/o-coupled CNR2”, “prolactin releasing peptide (1 to 31)-induced” for “CP55940-induced”, “prolactin releasing peptide (1 to 31)” for “CP55940”; assay type: cell-based; procedure, shortened: as §2
T6 sequence (P49683 whole entry): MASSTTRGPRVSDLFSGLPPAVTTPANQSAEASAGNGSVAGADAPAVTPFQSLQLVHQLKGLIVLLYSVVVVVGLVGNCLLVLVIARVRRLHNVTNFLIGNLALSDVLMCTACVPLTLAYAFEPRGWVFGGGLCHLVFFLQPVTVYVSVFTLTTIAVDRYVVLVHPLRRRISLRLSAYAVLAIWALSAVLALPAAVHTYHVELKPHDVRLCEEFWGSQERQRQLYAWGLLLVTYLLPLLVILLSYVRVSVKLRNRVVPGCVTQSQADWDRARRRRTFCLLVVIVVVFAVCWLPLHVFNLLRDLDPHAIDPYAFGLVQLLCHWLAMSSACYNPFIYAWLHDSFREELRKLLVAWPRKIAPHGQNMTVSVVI

[7] = target: T7, Glucose-dependent insulinotropic receptor (Homo sapiens) (UniProt Q8TDV5); test: Antagonist activity at human GPR119 assessed as inhibition in oleoylethanolamide-induced beta-arrestin 2 recruitment at 20 uM incubated for 30 mins followed by oleoylethanolamide addition and measured after 90 or 180 mins by pathhunter beta-arrestin assay relative to control
T7 sequence (whole entry): T3 sequence (Q8TDV5 whole entry)
Procedure, shortened: (§4)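 PathHunter beta-arrestin recruitment, antagonist mode, run at DiscoverX. Cells seeded and held at 37 °C, then preincubated with test sample for 30 min at 37 °C or room temperature (1% vehicle). Agonist then added at EC80 for 90 or 180 min. IC50 comes from concentration–response runs in the same format.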

[8] = target: D(2) dopamine receptor (Homo sapiens) (UniProt P14416); test: (§5) Antagonist activity at human Gi/o-coupled DRD2L expressed in CHOK1 cells assessed as inhibition in dopamine-induced beta-arrestin 2 recruitment at 20 uM incubated for 30 mins followed by dopamine addition and measured after 90 or 180 mins by pathhunter beta-arrestin assay relative to control; assay type: cell-based; procedure, shortened: as §4
Chain of D(2) dopamine receptor (Homo sapiens) (P14416 whole entry): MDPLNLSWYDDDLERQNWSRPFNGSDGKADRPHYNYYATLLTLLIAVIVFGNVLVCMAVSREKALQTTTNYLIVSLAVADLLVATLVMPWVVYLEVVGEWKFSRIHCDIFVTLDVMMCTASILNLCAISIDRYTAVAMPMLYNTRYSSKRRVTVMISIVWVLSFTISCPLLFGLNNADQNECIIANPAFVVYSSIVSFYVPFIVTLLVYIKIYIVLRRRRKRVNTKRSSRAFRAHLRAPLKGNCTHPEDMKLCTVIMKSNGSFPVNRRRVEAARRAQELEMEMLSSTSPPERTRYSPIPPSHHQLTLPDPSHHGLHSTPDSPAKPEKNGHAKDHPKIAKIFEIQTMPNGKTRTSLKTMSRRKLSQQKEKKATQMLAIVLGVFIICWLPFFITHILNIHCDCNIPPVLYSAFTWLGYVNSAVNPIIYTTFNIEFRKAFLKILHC

[9] = target: T5, Cannabinoid receptor 1; test: Antagonist activity at human Gi/o-coupled CNR1 expressed in CHOK1 cells assessed as inhibition in CP55940-induced beta-arrestin 2 recruitment at 20 uM incubated for 30 mins followed by CP55940 addition and measured after 90 or 180 mins by pathhunter beta-arrestin assay relative to control; assay type: cell-based; procedure, shortened: as §4
[10] = system: Mus musculus; test: Suppression of drug-induced cocaine-seeking behavior in C57BL/6J mouse assessed as reduction in morphine-conditioned place preference at 60 nmol, icv administered 20 mins prior to behavioral morphine addition measured twice weekly for 7 weeks; assay type: functional, organism-based; conditions: in the assay text read “morphine-seeking” for “cocaine-seeking”
Procedure, shortened: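 Male C57BL/6J mice, 7–11 weeks, 20–33 g. Three-compartment counterbalanced place conditioning. Test agent given i.c.v. in 10% Solutol HS 15/90% saline, 20 min before morphine (10 mg/kg i.p., in 0.9% saline). Mice then confined 40 min in the paired outer chamber. Saline i.p. conditioning in the opposite chamber followed 4 h later. Preference was scored in a 30 min automated test. n = 16–30/group; two-way ANOVA with Tukey post hoc.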

[11] = target: C-X-C chemokine receptor type 4 (Homo sapiens) (UniProt P61073); test: Antagonist activity at human Gi/o-coupled CXCR4 expressed in mouse C2C12 cells assessed as inhibition in CXCL12-induced beta-arrestin 2 recruitment at 20 uM incubated for 30 mins followed by CXCL12 addition and measured after 90 or 180 mins by pathhunter beta-arrestin assay relative to control; assay type: cell-based; procedure, shortened: as §4
Chain of C-X-C chemokine receptor type 4 (Homo sapiens) (P61073 whole entry): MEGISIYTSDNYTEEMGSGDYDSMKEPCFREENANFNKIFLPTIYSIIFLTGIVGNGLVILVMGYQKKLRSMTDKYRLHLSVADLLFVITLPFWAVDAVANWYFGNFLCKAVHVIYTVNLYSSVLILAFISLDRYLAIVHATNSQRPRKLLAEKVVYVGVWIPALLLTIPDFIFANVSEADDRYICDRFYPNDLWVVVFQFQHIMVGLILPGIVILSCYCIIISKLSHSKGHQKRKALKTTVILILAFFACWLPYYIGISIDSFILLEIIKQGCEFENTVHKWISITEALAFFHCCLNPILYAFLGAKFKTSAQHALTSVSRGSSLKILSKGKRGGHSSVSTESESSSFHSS

[12] = target: T8, Muscarinic acetylcholine receptor M4 (Homo sapiens) (UniProt P08173); test: as §5, with “Gs/Gi/o-coupled CHRM4” for “Gi/o-coupled DRD2L”, “acetylcholine-induced” for “dopamine-induced”, “acetylcholine” for “dopamine”; assay type: cell-based; procedure, shortened: as §4
T8 sequence (whole entry): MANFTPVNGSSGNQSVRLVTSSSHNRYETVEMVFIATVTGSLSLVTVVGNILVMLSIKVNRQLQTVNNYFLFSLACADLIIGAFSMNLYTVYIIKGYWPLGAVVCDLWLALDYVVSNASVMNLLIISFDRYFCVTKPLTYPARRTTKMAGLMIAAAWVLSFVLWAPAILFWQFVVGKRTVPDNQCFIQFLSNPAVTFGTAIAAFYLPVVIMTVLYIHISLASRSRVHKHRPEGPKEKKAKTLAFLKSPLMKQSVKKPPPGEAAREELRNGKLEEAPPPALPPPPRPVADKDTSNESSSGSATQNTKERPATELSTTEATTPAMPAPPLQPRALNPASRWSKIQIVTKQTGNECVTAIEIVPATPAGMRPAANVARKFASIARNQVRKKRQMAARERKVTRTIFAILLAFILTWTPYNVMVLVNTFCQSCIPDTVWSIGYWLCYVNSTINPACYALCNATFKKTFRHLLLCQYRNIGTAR

[13] = target: C-C chemokine receptor type 8 (Homo sapiens, UniProt P51685); test: Antagonist activity at human CCR8 expressed in CHOK1 cells assessed as inhibition in CCL1-induced beta-arrestin 2 recruitment at 20 uM incubated for 30 mins followed by CCL1 addition and measured after 90 or 180 mins by pathhunter beta-arrestin assay relative to control; assay type: cell-based; procedure, shortened: as §4
Chain of C-C chemokine receptor type 8 (P51685 whole entry): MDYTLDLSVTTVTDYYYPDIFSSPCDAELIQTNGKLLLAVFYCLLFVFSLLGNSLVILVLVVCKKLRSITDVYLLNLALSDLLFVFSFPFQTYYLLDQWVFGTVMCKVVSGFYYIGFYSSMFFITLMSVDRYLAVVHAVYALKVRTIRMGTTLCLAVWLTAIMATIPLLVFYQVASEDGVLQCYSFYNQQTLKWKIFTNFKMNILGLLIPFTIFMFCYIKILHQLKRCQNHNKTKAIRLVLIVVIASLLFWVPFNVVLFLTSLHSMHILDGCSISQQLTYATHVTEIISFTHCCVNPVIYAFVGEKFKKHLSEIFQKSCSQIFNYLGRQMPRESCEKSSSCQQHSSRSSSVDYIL

[14] = target: T9, Orexin receptor type 2 (Homo sapiens) (UniProt O43614); test: (§6) Antagonist activity at human Gq-coupled HCRTR2 expressed in CHOK1 cells assessed as inhibition in Orexin A-induced beta-arrestin 2 recruitment at 20 uM incubated for 30 mins followed by Orexin A addition and measured after 90 or 180 mins by pathhunter beta-arrestin assay relative to control; assay type: cell-based; procedure, shortened: as §4
T9 sequence (whole entry): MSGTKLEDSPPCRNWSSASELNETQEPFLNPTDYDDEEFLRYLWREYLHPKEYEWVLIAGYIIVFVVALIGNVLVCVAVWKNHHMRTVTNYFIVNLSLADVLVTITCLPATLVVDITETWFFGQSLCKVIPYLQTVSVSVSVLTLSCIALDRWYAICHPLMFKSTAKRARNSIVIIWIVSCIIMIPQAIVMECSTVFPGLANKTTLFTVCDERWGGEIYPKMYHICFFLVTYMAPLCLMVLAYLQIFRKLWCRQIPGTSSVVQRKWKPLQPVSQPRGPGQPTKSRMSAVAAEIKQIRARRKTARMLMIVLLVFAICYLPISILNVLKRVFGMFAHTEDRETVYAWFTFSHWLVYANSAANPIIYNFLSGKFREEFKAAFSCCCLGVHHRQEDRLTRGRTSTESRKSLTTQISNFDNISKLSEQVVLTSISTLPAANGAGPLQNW

[15] = target: T10, Prolactin-releasing peptide receptor (Homo sapiens) (UniProt P49683); test: as §6, with “PRLHR” for “HCRTR2”, “prolactin releasing peptide (1 to 31)-induced” for “Orexin A-induced”, “prolactin releasing peptide (1 to 31)” for “Orexin A”; assay type: cell-based; procedure, shortened: as §4
T10 sequence (whole entry): T6 sequence (P49683 whole entry)

[16] = target: T4, Prostacyclin receptor; test: Antagonist activity at human Gs-coupled PTGIR assessed as inhibition in beraprost-induced beta-arrestin 2 recruitment at 20 uM incubated for 30 mins followed by beraprost- addition and measured after 90 or 180 mins by pathhunter beta-arrestin assay relative to control; procedure, shortened: as §4
[17] = target: T1, Cannabinoid receptor 2; test: Antagonist activity at human Gi/o-coupled CNR2 expressed in CHOK1 cells assessed as inhibition in CP55940-induced beta-arrestin 2 recruitment at 20 uM incubated for 30 mins followed by CP55940 addition and measured after 90 or 180 mins by pathhunter beta-arrestin assay relative to control; assay type: cell-based; procedure, shortened: as §4
[18] = system: Mus musculus; test: Suppression of drug-induced morphine-seeking behavior in C57BL/6J mouse assessed as reduction in stress-induced reinstatement of morphine-CPP at 60 nmol, icv administered 15 mins prior to testing by forced swim test
[19] = target: Histamine H1 receptor (Homo sapiens) (UniProt P35367); conditions: at 20 µM
Chain of Histamine H1 receptor (Homo sapiens) (P35367 whole entry): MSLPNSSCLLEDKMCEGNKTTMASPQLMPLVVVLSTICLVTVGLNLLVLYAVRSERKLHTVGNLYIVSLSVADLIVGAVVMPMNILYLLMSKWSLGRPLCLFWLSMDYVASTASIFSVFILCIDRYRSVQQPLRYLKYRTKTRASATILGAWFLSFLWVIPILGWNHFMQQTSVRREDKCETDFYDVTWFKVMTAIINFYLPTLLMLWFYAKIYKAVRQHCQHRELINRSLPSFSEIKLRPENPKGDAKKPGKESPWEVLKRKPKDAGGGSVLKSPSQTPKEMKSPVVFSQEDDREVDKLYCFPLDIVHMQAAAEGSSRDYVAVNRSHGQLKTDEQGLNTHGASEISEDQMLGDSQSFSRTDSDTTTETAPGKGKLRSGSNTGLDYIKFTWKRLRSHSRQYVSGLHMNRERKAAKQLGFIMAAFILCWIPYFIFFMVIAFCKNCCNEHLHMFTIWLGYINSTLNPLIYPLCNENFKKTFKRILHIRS

[20] = target: T11, Neuropeptide S receptor (Homo sapiens) (UniProt Q6W5P4); test: as §3, with “recruitment at 20 uM” for “recruitment”, “assay relative to control” for “assay”; assay type: cell-based; procedure, shortened: as §4
T11 sequence (whole entry): T2 sequence (Q6W5P4 whole entry)

Structure (SMILES) | IC50 [1] | IC50 [2] | IC50 [3] | IC50 [4] | IC50 [5] | IC50 [6] | inhibition [7] | inhibition [8] | inhibition [9] | Activity [10] | inhibition [11] | inhibition [12] | inhibition [13] | inhibition [14] | inhibition [15] | inhibition [16] | inhibition [17] | Activity [18] | inhibition [19] | inhibition [20]
CC[C@]12CCCN(C(=O)c3cccc(Br)c3)CCc3c(n(c4ccccc34)C(=O)C1)[C@@H]2OC | 25.7 µM | 3.9 µM | 4.62 µM | 12.5 µM | 4.95 µM | 13.8 µM |  |  |  |  |  |  |  |  |  |  |  |  |  | 
CC[C@]12CCCN3CCc4c(n(c5ccccc45)[C@@](O)(C(=O)OC)C1)[C@@H]32 |  |  |  |  |  |  | 3% | -10% | 0% | inactive | 10% | -8% | 8% | 9% | 3% | -3% | 11% | inactive | 5% | 
CC[C@@]1(CC(=O)NC2CCCC2)CCCN2CCc3c([nH]c4ccccc34)[C@@H]21 |  |  |  |  |  |  | 2% | 98% | 1% |  | 4% | 43% | 28% | 8% | 18% | 41% | 17% |  | 21% | 
CC[C@@]1(CC(=O)OC)CCCN2CC[C@]3(O)C(=Nc4ccccc43)[C@@H]21 |  |  |  |  |  |  | -2% | 0% | 4% |  | -9% | 24% | 17% | -4% | 26% | 22% | 2% |  | 8% | 
CC[C@]12CCCN3CC[C@]4(C(=O)c5ccccc5N4C(=O)C1)[C@@H]32 |  |  |  |  |  |  | 5% | -5% | 0% |  | -10% | 22% | 6% | 16% | -7% | 22% | 13% |  | -3% | -10%
COC(=O)[C@@H]1[C@H]2C[C@H]3c4[nH]c5ccccc5c4CCN3C[C@@H]2CC[C@@H]1O |  |  |  |  |  |  | 8% | 102% | 35% |  | 21% | 4% | 5% | 9% | 1% | 8% | 20% |  |  | -3%
CC[C@@]12C=C(C(=O)OC)n3c(c(c4ccccc43)CCN(/C=C/C(=O)OC)CCC1)[C@@H]2c1ccc(O)cc1 |  |  |  |  |  |  | 35% | 11% | 26% |  | 40% | 67% | 65% | 10% | 70% | 84% | 39% |  | 16% | 24%
